# Molecular target: T1, Corticotropin-releasing factor receptor 1 (Homo sapiens, UniProt P34998)
# T1 sequence (P34998 whole entry): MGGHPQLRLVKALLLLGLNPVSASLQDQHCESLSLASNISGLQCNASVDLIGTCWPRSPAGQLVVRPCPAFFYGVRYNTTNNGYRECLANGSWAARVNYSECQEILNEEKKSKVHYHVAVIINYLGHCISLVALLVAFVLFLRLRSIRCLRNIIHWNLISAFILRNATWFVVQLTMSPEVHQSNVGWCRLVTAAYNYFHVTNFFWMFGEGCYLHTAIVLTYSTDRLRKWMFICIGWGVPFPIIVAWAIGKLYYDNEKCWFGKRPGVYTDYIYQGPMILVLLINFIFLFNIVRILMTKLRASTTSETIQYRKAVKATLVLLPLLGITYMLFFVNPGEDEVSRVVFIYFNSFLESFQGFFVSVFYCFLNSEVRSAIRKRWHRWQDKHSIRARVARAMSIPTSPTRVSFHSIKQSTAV
# Experiment: Binding affinity for recombinant human CRF1 receptor
# Details: not given
row,Ki [nM],Structure (SMILES)
1,220,CCC(CC)Nc1nc(C)nc(C(=O)c2c(C)cc(C)cc2C)c1C
2,> 10000,CCCN(CC1CC1)c1nc(C)nc(C(C)(C)c2c(OC)cc(OC)cc2OC)c1C
3,38,CCCN(CC1CC1)c1nc(C)nc(C(=O)c2c(OC)cc(OC)cc2OC)c1C
4,38,C=CCN(CC=C)c1nc(C)nc(C(=O)c2c(C)cc(C)cc2C)c1C
5,15,CCCN(CC1CC1)c1nc(C)nc(C(=O)c2c(C)cc(C)cc2C)c1C
6,540,CCCN(CCO)c1nc(C)nc(C(=O)c2c(C)cc(C)cc2C)c1C
7,5100,CCCN(CC1CC1)c1nc(C)nc(C(=O)c2c(C)c(C)c(C)c(C)c2C)c1C
8,470,CCN(c1ccccc1)c1nc(C)nc(C(=O)c2c(C)cc(C)cc2C)c1C

# More lines, now with the values behind:
row,Structure (SMILES),Ki [nM]
1,Cc1cc(C)c(C(=O)c2nc(C)nc(N3CCOCC3)c2C)c(C)c1,> 10000
2,COC[C@@H]1CCCN1c1nc(C)nc(C(=O)c2c(C)cc(C)cc2C)c1C,380
3,Cc1cc(C)c(C(=O)c2nc(C)nc(N3CCCC3)c2C)c(C)c1,> 10000
4,CCCN(CC1CC1)c1nc(C)nc(C(O)c2c(CC)cc(CC)cc2CC)c1C (centres undefined),360
5,CCCN(CC1CC1)c1cc(C(=O)c2c(C)cc(C)cc2C)nc(C)n1,200
6,CCCN(CC1CC1)c1nc(C)nc(C(=O)c2ccc(OC)cc2OC)c1C,810
7,CCCN(CC1CC1)c1nc(C)nc(C(=O)c2c(CC)cc(CC)cc2CC)c1C,13
8,CCCN(CC1CC1)c1nc(C)nc(Nc2c(Cl)cc(Cl)cc2Cl)c1Cl,2.7
9,CCCN(CC1CC1)c1nc(C)nc(C(=O)c2ccccc2C)c1C,810
10,CCCN(CC1CC1)c1cc(C)nc(C(=O)c2c(OC)cc(OC)cc2OC)n1,630
11,CCCN(CCC)c1nc(C)nc(C(=O)c2c(C)cc(C)cc2C)c1C,58
12,CCCN(CC1CC1)c1nc(C)nc(C(O)c2c(C)cc(C)cc2C)c1C (centres undefined),79
13,C=C(c1nc(C)nc(N(CCC)CC2CC2)c1C)c1c(OC)cc(OC)cc1OC,560
14,C=CCc1c(C(=O)c2c(C)cc(C)cc2C)nc(C)nc1N(CCC)CC1CC1,31
15,CCCN(CC1CC1)c1nc(C)nc(Cc2c(OC)cc(OC)cc2OC)c1C,26
16,CCCN(CC1CC1)c1cc(C(=O)c2c(C)c(C)c(C)c(C)c2C)nc(C)n1,> 10000
17,CCCN(CC1CC1)c1cc(C(=O)c2c(OC)cc(OC)cc2OC)nc(C)n1,1100
18,CCCN(CC1CC1)c1nc(C)nc(C(=O)c2c(C)cc(C)cc2C)c1CC,55

# Molecular target: Corticotropin releasing factor receptor (Rattus norvegicus, UniProt P47866+P35353)
# Experiment: Inhibition of CRF-stimulated ACTH release in primary rat anterior pituitary cells
# Assay type: functional, cell-based
# Details: pituitary gland cell
row,IC50 [nM],Structure (SMILES)
1,980,CCCN(CC1CC1)c1nc(C)nc(C(=O)c2c(C)cc(C)cc2C)c1C

# Molecular target: T1, Corticotropin-releasing factor receptor 1
# Experiment: Inhibition of CRF-stimulated cAMP production in cells expressing CRF1 receptor
# Details: not given
# Procedure, shortened: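 CHO cells expressing the CRF1 receptor; antagonism of CRF-stimulated cAMP production measured over a range of compound concentrations, with IC50 taken from the concentration-response.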
row,IC50 [nM],Structure (SMILES)
1,1000,CCCN(CC1CC1)c1nc(C)nc(C(=O)c2c(OC)cc(OC)cc2OC)c1C
2,1200,CCCN(CC1CC1)c1nc(C)nc(C(=O)c2c(C)cc(C)cc2C)c1C

# Source: ChEMBL document CHEMBL1149332, “Synthesis of benzoylpyrimidines as antagonists of the corticotropin-releasing factor-1 receptor” (Bioorg Med Chem Lett, 2004)
